In PMC11022046 (iScience, 2024):
Counter-ions that a name gives are not always drawn.

Key:
[1] = tested on: H1299 cells; assay: TMRM flow cytometry with oligomycin; type: cell-based, human; conditions: H1299, 1 μM, 48 h, + 1 μM oligomycin, mean of three replicates
In short: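 H1299 cells (1.75 × 10⁵ per 10 cm plate) exposed 48 h to 1 μM or to DMSO. Attached and floating cells pooled and stained with 2 nM TMRM in phenol-red-free RPMI with 2% dialyzed FBS for 30 min at 37°C. Oligomycin (1 μM) added during the TMRM incubation, then flow cytometry. Three biological replicates.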

[2] = tested on: H1299 cells; assay: Mitochondrial structure by electron microscopy; type: cell-based, human; conditions: H1299, 48 h, 1 or 2 μM
In short: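 H1299 cells (1.75 × 10⁵ per 10 cm plate) exposed 48 h to 1 or 2 μM or to DMSO, then scraped and pelleted. Pellets fixed 4 h at room temperature in 2.0% paraformaldehyde/2.5% glutaraldehyde in 0.1 M cacodylate, pH 7.2. Post-fixed in 1.0% osmium tetroxide for 1 h; en bloc 2% aqueous uranyl acetate, 20 min, 60°C. Three biological replicates.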

[3] = tested on: H1299 lung cancer cells; assay: SRB proliferation assay; type: cell-based; conditions: Homo sapiens, NCI-H1299, 72 h, read-out: SRB IC50
In short: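 H1299 cells (RPMI/10% FBS) seeded the day before, then given serial half dilutions from 20 μM down to 0.078 μM for 72 h. Fixed in cold 10% TCA for 1 h and stained 15 min with 0.4% SRB. Washed with water and 1% acetic acid, dye dissolved in 10 mM Tris pH 10.5, OD read at 560 nm. Normalized to DMSO; IC₅₀ with 95% CI by nonlinear regression. Three biological × three technical replicates.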

[4] = Caco-2 permeability assay; type: in vitro ADME; conditions: human
In short: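 Caco-2 monolayers grown to confluence on transwells, with integrity checked by TEER. Test compound (5 μM) added to the apical or the basolateral side to give transport direction. After 2 h, donor and receiver samples quantified by LC-MS/MS. Lucifer Yellow used to check leakage. Propranolol (high absorption) and digoxin (high efflux) served as controls.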

[5] = tested on: H1299 lung cancer cells; assay: WST-8 proliferation assay; type: cell-based; conditions: Homo sapiens, NCI-H1299, 72 h, read-out: WST IC50
In short: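 H1299 cells (RPMI/10% FBS) seeded the day before, then given serial half dilutions from 20 μM down to 0.078 μM for 72 h. WST-8 reagent added to the medium at 1:10, 2 h at 37°C, OD read at 450 nm; both adherent and non-adherent cells counted. Normalized to DMSO; IC₅₀ with 95% CI by nonlinear regression. Three biological × three technical replicates.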

[6] = tested on: H1299 cells; assay: Extracellular lactate assay; type: cell-based, human; conditions: H1299, 1 and 2 μM, 48 h
In short: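 H1299 seeded at 3.75 × 10⁴ or 7.5 × 10⁴ cells/well, then treated 48 h with 1 or 2 μM or with DMSO. Medium passed through a 3K cutoff filter at 14,000 × g, 15 min, 4°C. Lactate measured with a WST-based kit on medium diluted 1:20, in triplicate, against a standard curve. Values normalized to cell count and DMSO; three biological replicates.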

[7] = tested on: H1299 cells; assay: 3D spheroid invasion assay; type: cell-based, human; conditions: H1299 spheroids in basement membrane matrix, 2 μM, 48 h
In short: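 H1299 spheroids formed over 3 days from 3 × 10³ cells/well in low-attachment wells. Embedded in Matrigel containing 0.5, 1 or 2 μM compound, with compound also in the medium, and incubated 48 h. Imaged at Day 0 and Day 2 with a 4× objective; perimeter outlined. Invasion area = Day 2 area minus Day 0 area. At least four spheroids per treatment in each of three biological replicates.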

[8] = In vivo pharmacokinetics, single IP dose; design: species or system BALB/c mice
In short: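 Female BALB/c mice (8–14 weeks) given 5 mg/kg by single IP injection in 1% DMSO/99% water. Plasma sampled at 0.25, 0.5, 1, 2, 4, 6, 8 and 24 h. Compound quantified by LC-MS/MS with calibration standards and QC samples. Terminal elimination half-life and maximum concentration derived; n = 3 mice per treatment.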

[9] = female, BALB/c, mouse, plasma, ip, 5 mg/kg

SMILES: CCCCC(CC)CNC(=N)NC(=N)NCCCCCCNC(=N)NC(=N)NCC(CC)CCCC (stereo not shown) [Alexidine, Alexidine dihydrochloride]
- percentage of cells unable to hyperpolarize with oligomycin (TMRM-low population) [1]: 18.1%
- effect on mitochondrial structure [2]: disrupted mitochondrial structure
- IC50 [3]: 1 µM
- efflux ratio at 2 h, 5 μM [4]: > 5.37
- IC50 [5]: 2.5 µM
- effect on extracellular lactate [6]: increased lactate concentration
- invasive area, % of the control [7]: 36.8%
- Cmax [8, 9]: 268 ng/mL
- half-life [8, 9]: 9.5 h
- tolerability in mice ([8]; mice, IP): tolerated in mice
